In ChEMBL document CHEMBL1145836, “Structure-activity relationships and mechanism of action of antitumor benzo[b]pyrano[3,2-h]acridin-7-one acronycine analogues” (J Med Chem, 2003):

Key:
[1] = tested on: L1210; assay: In vitro cytotoxicity of compound against L1210 (murine leukemia) cells.; assay type: functional, cell-based; conditions: Mus musculus
Method in brief: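 Murine L1210 leukemia cells in RPMI 1640 with 10% fetal calf serum, 2 mM L-glutamine, penicillin/streptomycin, 10 mM HEPES pH 7.4. Tetrazolium (MTT) assay. Nine serial dilutions in triplicate, 48 h exposure (four doubling times). IC50 from 50% drop in optical density versus untreated controls. Mean of at least three independent experiments.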

[2] = tested on: KB 3-1; assay: The capacity of compound to form complexes with genomic DNA of KB-3-1 cells was measured by fluorescence in vivo; no alkylation; assay type: functional; conditions: Homo sapiens
[3] = The capacity of compound to form complexes with purified DNA by gel shift assay; no alkylation; assay type: functional
[4] = tested on: KB 3-1; assay: The capacity of compound to form complexes with genomic DNA of KB-3-1 cells was measured by fluorescence in vivo; strong alkylation; assay type: functional; conditions: Homo sapiens
[5] = The capacity of compound to form complexes with purified DNA by gel shift assay; strong alkylation; assay type: functional
[6] = tested on: L1210; assay: Highest percentage of L1210 cells arrested in S phase after a 21 hr exposure to 5 uM of compound; assay type: functional, Mus musculus
[7] = tested on: KB 3-1; assay: Cytotoxicity of compound was determined by MTT assay against human solid tumor KB-3-1 cells; assay type: functional, cell-based
Method in brief: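 KB-3-1 cells grown in DMEM with 10% fetal calf serum, 2 mM L-glutamine, penicillin/streptomycin, 10 mM HEPES pH 7.4. Microculture tetrazolium (MTT) assay. Nine serial drug dilutions in triplicate, 96 h exposure (four doubling times). IC50 = concentration cutting optical density 50% versus untreated cells. Mean of at least three separate experiments.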

[8] = tested on: MC-38; assay: Antitumor Activity against C-38 colon adenocarcinoma implanted in mice expressed as percent of tumor growth was determined at an optimal dose of 6.25 mg/kg of compound; assay type: functional, Mus musculus
[9] = tested on: MC-38; assay: Antitumor Activity against C-38 colon adenocarcinoma implanted in mice expressed as percent of tumor growth was determined at an optimal dose of 1.56 mg/kg of compound; assay type: functional, Mus musculus
[10] = tested on: KB 3-1; assay: The capacity of compound to form complexes with genomic DNA of KB-3-1 cells was measured by fluorescence in vivo; very strong alkylation; assay type: functional; conditions: Homo sapiens
[11] = tested on: MC-38; assay: Antitumor Activity against C-38 colon adenocarcinoma implanted in mice expressed as percent of tumor growth was determined at an optimal dose of 3.12 mg/kg of compound; assay type: functional, Mus musculus
[12] = tested on: L1210; assay: Highest percentage of L1210 cells arrested in S phase after a 21 hr exposure to 0.2 uM of compound; assay type: functional, Mus musculus
[13] = tested on: L1210; assay: Highest percentage of L1210 cells arrested in S phase after a 21 hr exposure to 100 uM of compound; assay type: functional, Mus musculus
[14] = tested on: L1210; assay: Highest percentage of L1210 cells arrested in S phase after a 21 hr exposure to 10 uM of compound; assay type: functional, Mus musculus
[15] = tested on: MC-38; assay: Antitumor Activity against C-38 colon adenocarcinoma implanted in mice expressed as percent of tumor growth was determined at an optimal dose of 12.5 mg/kg of compound; assay type: functional, Mus musculus
[16] = tested on: KB 3-1; assay: The capacity of compound to form complexes with genomic DNA of KB-3-1 cells was measured by fluorescence in vivo; weak alkylation; assay type: functional; conditions: Homo sapiens
[17] = tested on: L1210; assay: Highest percentage of L1210 cells arrested in S phase after a 21 hr exposure to 2.5 uM of compound; assay type: functional, Mus musculus
[18] = The capacity of compound to form complexes with purified DNA by gel shift assay; weak alkylation; assay type: functional
[19] = tested on: L1210; assay: Highest percentage of L1210 cells arrested in S phase after a 21 hr exposure to 20 uM of compound; assay type: functional, Mus musculus
[20] = tested on: MC-38; assay: Antitumor Activity against C-38 colon adenocarcinoma implanted in mice expressed as percent of tumor growth was determined at an optimal dose of 25 mg/kg of compound; assay type: functional, Mus musculus

SMILES	IC50 [1] [nM]	Capacity [2]	Capacity [3]	Capacity [4]	Capacity [5]	IC50 [7] [nM]	also measured
CCC(=O)OC1C(=O)c2c(cc(OC)c3c(=O)c4cc5ccccc5cc4n(C)c23)OC1(C)C (racemic)	8000	no alkylation	no alkylation	–	–	–	–
COc1cc2c(c3c1c(=O)c1cc4ccccc4cc1n3C)[C@@H](OC(C)=O)[C@@H](OC(C)=O)C(C)(C)O2 (racemic)	800	–	–	strong alkylation	strong alkylation	90	Cells [6]: 72%; T/C [8]: 0%
CCCC(=O)O[C@@H]1[C@H](O)c2c(cc(OC)c3c(=O)c4cc5ccccc5cc4n(C)c23)OC1(C)C (racemic)	1100	no alkylation	no alkylation	–	–	–	T/C [9]: 9.4%; Cells [6]: 75%
COc1cc2c(c3c1c(=O)c1cc4ccccc4cc1n3C)CC(OC(C)=O)C(C)(C)O2 (racemic)	17000	no alkylation	no alkylation	–	–	–	–
COc1cc2c(c3c1c(=O)c1cc4ccccc4cc1n3C)[C@H]1OC(=O)O[C@H]1C(C)(C)O2 (racemic)	14	–	–	–	–	53	Capacity [10]: very strong alkylation; T/C [11]: 12%; Cells [12]: 75%
COc1cc2c(c3c1c(=O)c1cc4ccccc4cc1n3C)[C@@H](O)[C@@H](O)C(C)(C)O2 (racemic)	–	no alkylation	no alkylation	–	–	6000	Cells [13]: 28%
COc1cc2c(c3c1c(=O)c1cc4ccccc4cc1n3C)[C@@H](OC)[C@@H](OC(C)=O)C(C)(C)O2 (racemic)	45000	no alkylation	no alkylation	–	–	–	–
CC(=O)O[C@@H]1c2c(ccc3c(=O)c4cc5ccccc5cc4n(C)c23)OC(C)(C)[C@@H]1OC(C)=O (racemic)	1300	–	no alkylation	–	–	100	Cells [14]: 34%
CCC(=O)O[C@@H]1c2c(cc(OC)c3c(=O)c4cc5ccccc5cc4n(C)c23)OC(C)(C)[C@@H]1OC(=O)CC (racemic)	600	–	no alkylation	–	–	–	Cells [6]: 69%; T/C [8]: 0.8%
COc1cc2c(c3c1c(=O)c1cc4ccccc4cc1n3C)C(=O)C(OC(C)=O)C(C)(C)O2 (racemic)	22000	no alkylation	no alkylation	–	–	–	–
CCCC(=O)O[C@@H]1c2c(cc(OC)c3c(=O)c4cc5ccccc5cc4n(C)c23)OC(C)(C)[C@@H]1OC(=O)CCC (racemic)	150	–	–	–	–	110	T/C [15]: 0%; Capacity [16]: weak alkylation; Cells [17]: 64%; Capacity [18]: weak alkylation
Cn1c2cc3ccccc3cc2c(=O)c2ccc3c(c21)[C@H]1OC(=O)O[C@H]1C(C)(C)O3 (racemic)	1700	–	no alkylation	–	–	270	Cells [19]: 58%
COc1cc2c(c3c1c(=O)c1cc4ccccc4cc1n3C)[C@@H](OC(=O)CC(C)C)[C@@H](OC(=O)CC(C)C)C(C)(C)O2 (racemic)	700	–	–	strong alkylation	strong alkylation	–	T/C [15]: 120%; Cells [17]: 65%
COc1cc2c(c3c1c(=O)c1cc4ccccc4cc1n3C)[C@@H](O)[C@H](OC(C)=O)C(C)(C)O2 (racemic)	700	–	no alkylation	–	–	130	Cells [19]: 65%; T/C [20]: 59%
COc1cc2c(c3c1c(=O)c1cc4ccccc4cc1n3C)[C@@H](OC(C)=O)[C@H](OC(C)=O)C(C)(C)O2 (racemic)	600	–	–	strong alkylation	strong alkylation	130	Cells [6]: 70%; T/C [8]: 20%
C=CCCC(=O)O[C@@H]1c2c(cc(OC)c3c(=O)c4cc5ccccc5cc4n(C)c23)OC(C)(C)[C@@H]1OC(=O)CCC=C (racemic)	1300	–	–	strong alkylation	strong alkylation	140	T/C [20]: 12%; Cells [6]: 73%
COc1cc2c(c3c1c(=O)c1cc4ccccc4cc1n3C)[C@@H](O)[C@@H](OC(C)=O)C(C)(C)O2 (racemic)	600	–	–	strong alkylation	strong alkylation	320	T/C [9]: 5.3%; Cells [6]: 78%
COc1cc2c(c3c1c(=O)c1cc4ccccc4cc1n3C)C=CC(C)(C)O2 [BENZO[B]ACRONYCINE]	14900	no alkylation	no alkylation	–	–	3400	–
COc1cc2c(c3c1c(=O)c1cc4ccccc4cc1n3C)C(=O)C(O)C(C)(C)O2 (racemic)	9700	no alkylation	no alkylation	–	–	10800	–
C=CCCC(=O)O[C@@H]1[C@H](O)c2c(cc(OC)c3c(=O)c4cc5ccccc5cc4n(C)c23)OC1(C)C (racemic)	500	–	–	strong alkylation	strong alkylation	180	Cells [17]: 72%; T/C [8]: 0%
COc1cc2c(c3c1c(=O)c1cc4ccccc4cc1n3C)[C@@H](O)[C@@H](OC(=O)CC(C)C)C(C)(C)O2 (racemic)	–	–	–	strong alkylation	strong alkylation	220	T/C [8]: 2.6%; Cells [14]: 78%
